Converted amounts (≈) assume the structure as drawn. The source made the active and inactive calls. The rule behind the calls is not given here.
Key:
[1] = Drug level in rat plasma at 2000 mg/kg, po measured after 24 hrs; type: ADME, organism-based; conditions: in vivo
[2] = Drug metabolism in human liver microsomes assessed as metabolite retention time incubation for 45 mins; type: ADME, Microsome; conditions: 0.75 h
Summary of the method: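 Incubation of substrate in pooled male and female human liver microsomes for 45 min; parent and metabolite resolved by LC-MS, metabolite identified by retention time and [M+H]+ ion.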

[3] = Drug metabolism in beta-naphthoflavone/phenobarbital-induced rat liver S9 fraction assessed as compound-D1 formation at 100 ug/ml in presence of NADPH measured after 4 hrs by UV-Vis spectroscopy; type: ADME, subcellular; conditions: s9, 4 h
[4] = Drug metabolism in beta-naphthoflavone/phenobarbital-induced rat liver S9 fraction assessed as compound-D2 formation at 100 ug/ml in presence of NADPH measured after 4 hrs by UV-Vis spectroscopy; type: ADME, subcellular; conditions: s9, 4 h
CYP1A1 = CYP1A1 (Homo sapiens, UniProt P04798); assay: Drug metabolism assessed as human CYP1A1-mediated metabolism by measuring half life; type: ADME; conditions: human CYP1A1 enzyme
Chain of CYP1A1 (P04798 whole entry): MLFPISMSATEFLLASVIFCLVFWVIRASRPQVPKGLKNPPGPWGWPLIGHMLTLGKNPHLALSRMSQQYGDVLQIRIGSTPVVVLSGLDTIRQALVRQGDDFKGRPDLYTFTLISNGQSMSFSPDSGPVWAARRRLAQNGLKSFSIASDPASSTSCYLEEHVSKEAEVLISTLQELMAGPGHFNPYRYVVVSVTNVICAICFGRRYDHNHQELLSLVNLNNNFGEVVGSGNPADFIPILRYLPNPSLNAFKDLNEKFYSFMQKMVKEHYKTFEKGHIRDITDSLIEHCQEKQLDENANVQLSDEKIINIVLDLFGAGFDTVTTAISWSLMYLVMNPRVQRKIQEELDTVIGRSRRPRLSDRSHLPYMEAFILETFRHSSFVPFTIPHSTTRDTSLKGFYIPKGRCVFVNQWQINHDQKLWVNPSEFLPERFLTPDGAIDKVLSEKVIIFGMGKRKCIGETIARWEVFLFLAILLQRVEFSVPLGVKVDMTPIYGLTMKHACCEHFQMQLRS

CYP1A2 = CYP1A2 (Homo sapiens, UniProt P05177); assay: Drug metabolism assessed as human CYP1A2-mediated metabolism by measuring half life; type: ADME; conditions: human CYP1A2 enzyme
CYP2B6 = CYP2B6 (Homo sapiens, UniProt P20813); assay: Drug metabolism assessed as human CYP2B6-mediated metabolism by measuring half life; type: ADME; conditions: human CYP2B6 enzyme
Chain of CYP2B6 (P20813 whole entry): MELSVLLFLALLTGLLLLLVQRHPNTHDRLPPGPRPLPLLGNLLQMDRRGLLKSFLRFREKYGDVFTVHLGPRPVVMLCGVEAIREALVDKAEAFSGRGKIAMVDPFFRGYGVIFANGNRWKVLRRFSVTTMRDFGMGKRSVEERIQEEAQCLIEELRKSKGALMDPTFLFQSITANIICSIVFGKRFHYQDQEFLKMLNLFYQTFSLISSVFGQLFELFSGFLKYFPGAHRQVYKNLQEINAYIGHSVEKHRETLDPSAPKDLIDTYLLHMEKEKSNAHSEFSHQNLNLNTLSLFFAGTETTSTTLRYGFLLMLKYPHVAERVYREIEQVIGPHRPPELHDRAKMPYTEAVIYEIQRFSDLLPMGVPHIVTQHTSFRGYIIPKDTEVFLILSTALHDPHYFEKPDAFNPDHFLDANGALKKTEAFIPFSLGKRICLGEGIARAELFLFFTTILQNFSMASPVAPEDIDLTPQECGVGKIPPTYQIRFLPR

CYP2C8 = CYP2C8 (Homo sapiens, UniProt P10632); assay: Drug metabolism assessed as human CYP2C8-mediated metabolism by measuring half life; type: ADME; conditions: human CYP2C8 enzyme
Chain of CYP2C8 (P10632 whole entry): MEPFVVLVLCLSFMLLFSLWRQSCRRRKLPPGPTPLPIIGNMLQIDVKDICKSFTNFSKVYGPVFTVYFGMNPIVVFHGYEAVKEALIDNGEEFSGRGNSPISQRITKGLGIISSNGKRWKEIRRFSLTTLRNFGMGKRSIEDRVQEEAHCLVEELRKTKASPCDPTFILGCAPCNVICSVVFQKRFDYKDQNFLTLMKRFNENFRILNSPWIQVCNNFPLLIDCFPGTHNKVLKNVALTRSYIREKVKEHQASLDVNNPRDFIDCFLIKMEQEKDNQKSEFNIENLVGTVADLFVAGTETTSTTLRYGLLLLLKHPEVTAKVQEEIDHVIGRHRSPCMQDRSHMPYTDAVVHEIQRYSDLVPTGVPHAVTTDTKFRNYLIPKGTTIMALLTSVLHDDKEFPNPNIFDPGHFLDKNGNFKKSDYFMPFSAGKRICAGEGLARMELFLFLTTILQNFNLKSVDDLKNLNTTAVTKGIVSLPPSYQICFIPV

CYP2C9 = CYP2C9 (Homo sapiens, UniProt P11712); assay: Drug metabolism assessed as human CYP2C9-mediated metabolism by measuring half life; type: ADME; conditions: human CYP2C9 enzyme
Chain of CYP2C9 (P11712 whole entry): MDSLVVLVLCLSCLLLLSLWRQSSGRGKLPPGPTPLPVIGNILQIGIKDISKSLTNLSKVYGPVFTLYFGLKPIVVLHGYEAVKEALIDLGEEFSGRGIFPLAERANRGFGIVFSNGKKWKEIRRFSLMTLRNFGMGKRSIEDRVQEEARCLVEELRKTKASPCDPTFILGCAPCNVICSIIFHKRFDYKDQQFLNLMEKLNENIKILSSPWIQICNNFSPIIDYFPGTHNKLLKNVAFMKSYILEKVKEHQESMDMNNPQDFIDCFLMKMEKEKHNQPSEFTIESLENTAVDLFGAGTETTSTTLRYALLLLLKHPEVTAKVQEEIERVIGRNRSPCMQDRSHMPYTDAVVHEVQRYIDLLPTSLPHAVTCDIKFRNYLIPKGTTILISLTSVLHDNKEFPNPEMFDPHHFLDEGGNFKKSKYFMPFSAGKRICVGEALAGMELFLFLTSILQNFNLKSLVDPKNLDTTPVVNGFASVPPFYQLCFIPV

CYP2C19 = CYP2C19 (Homo sapiens, UniProt P33261); assay: Drug metabolism assessed as human CYP2C19-mediated metabolism by measuring half life; type: ADME; conditions: human CYP2C19 enzyme
Chain of CYP2C19 (P33261 whole entry): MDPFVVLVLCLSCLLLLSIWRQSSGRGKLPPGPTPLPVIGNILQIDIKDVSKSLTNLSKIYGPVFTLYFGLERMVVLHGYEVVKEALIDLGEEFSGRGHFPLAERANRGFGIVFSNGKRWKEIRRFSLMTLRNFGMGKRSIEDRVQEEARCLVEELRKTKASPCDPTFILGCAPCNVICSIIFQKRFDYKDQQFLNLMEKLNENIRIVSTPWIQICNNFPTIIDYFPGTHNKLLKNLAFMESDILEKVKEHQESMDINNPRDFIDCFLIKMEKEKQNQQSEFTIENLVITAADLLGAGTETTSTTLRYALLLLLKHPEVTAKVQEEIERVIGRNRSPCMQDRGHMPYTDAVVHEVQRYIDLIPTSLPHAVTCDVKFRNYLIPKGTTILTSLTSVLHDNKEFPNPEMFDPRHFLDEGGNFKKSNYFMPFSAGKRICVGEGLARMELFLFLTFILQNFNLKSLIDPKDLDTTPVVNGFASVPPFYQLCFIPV

CYP2D6 = CYP2D6 (Homo sapiens, UniProt P10635); assay: Drug metabolism assessed as human CYP2D6-mediated metabolism by measuring half life; type: ADME; conditions: human CYP2D6 enzyme
Chain of CYP2D6 (P10635 whole entry): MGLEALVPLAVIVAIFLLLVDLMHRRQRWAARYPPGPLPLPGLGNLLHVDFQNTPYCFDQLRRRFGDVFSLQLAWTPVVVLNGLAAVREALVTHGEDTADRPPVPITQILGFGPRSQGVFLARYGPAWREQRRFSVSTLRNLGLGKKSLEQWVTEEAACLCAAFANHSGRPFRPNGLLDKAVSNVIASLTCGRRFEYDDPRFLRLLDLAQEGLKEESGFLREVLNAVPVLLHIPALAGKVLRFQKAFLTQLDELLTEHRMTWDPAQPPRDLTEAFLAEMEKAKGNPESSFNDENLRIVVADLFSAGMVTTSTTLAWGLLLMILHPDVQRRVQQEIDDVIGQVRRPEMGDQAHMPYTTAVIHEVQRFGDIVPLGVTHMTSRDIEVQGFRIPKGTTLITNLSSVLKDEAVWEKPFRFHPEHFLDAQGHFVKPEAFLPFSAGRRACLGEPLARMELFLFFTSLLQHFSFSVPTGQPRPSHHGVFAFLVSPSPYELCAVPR

CYP3A4 = CYP3A4 (Homo sapiens, UniProt P08684); assay: Drug metabolism assessed as human CYP3A4-mediated metabolism by measuring half life; type: ADME; conditions: human CYP3A4 enzyme
Chain of CYP3A4 (P08684 whole entry): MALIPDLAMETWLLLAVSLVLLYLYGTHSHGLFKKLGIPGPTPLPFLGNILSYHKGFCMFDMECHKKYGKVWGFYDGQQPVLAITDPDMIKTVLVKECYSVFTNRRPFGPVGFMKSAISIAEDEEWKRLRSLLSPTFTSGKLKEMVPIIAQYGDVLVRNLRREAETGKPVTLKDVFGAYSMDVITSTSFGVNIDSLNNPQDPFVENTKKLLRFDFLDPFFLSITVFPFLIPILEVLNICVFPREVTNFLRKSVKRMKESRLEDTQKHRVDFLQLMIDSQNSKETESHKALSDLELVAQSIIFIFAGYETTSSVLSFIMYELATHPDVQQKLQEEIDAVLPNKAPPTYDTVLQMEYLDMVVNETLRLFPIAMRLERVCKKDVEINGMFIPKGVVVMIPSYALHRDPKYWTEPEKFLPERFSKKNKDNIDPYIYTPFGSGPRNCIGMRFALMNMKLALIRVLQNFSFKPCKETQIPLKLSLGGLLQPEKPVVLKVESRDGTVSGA

Cytochrome P450 1A2 [5] = biological target: T1, Cytochrome P450 1A2 (Homo sapiens, UniProt P05177); assay: Drug metabolism assessed as human CYP1A2-mediated metabolism by measuring DHD1 formation; type: ADME; conditions: recombinant enzyme
T1 sequence (P05177 whole entry): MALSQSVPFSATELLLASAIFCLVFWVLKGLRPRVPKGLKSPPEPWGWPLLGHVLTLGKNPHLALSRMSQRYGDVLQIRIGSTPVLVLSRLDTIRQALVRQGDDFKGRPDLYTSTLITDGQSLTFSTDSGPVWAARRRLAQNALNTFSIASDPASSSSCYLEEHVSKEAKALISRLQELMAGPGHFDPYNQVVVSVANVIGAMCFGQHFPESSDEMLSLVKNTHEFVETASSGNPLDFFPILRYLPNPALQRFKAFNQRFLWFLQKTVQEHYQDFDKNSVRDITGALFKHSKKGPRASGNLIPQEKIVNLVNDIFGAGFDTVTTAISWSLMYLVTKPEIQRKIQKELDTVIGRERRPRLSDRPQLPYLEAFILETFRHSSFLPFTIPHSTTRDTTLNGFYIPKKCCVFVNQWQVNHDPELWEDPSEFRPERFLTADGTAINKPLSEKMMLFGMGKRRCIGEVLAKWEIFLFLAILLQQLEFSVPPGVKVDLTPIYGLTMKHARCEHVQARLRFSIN

Cytochrome P450 2B6 [6] = biological target: T2, Cytochrome P450 2B6 (Homo sapiens, UniProt P20813); assay: Drug metabolism assessed as human CYP2B6-mediated metabolism by measuring DHD1 formation; type: ADME; conditions: recombinant enzyme
T2 sequence (P20813 whole entry): as the sequence (P20813 whole entry) above

Cytochrome P450 2D6 [7] = biological target: T3, Cytochrome P450 2D6 (Homo sapiens, UniProt P10635); assay: Drug metabolism assessed as human CYP2D6-mediated metabolism by measuring DHD1 formation; type: ADME; conditions: recombinant enzyme
T3 sequence (P10635 whole entry): as the sequence (P10635 whole entry) above

Cytochrome P450 1A1 = Cytochrome P450 1A1 (Homo sapiens, UniProt P04798); assay: Drug metabolism assessed as human CYP1A1-mediated metabolism by measuring DHD3 formation; type: ADME; conditions: recombinant enzyme
Chain of Cytochrome P450 1A1 (P04798 whole entry): as the sequence (P04798 whole entry) above

Cytochrome P450 1A2 [8] = biological target: T1, Cytochrome P450 1A2; assay: Drug metabolism assessed as human CYP1A2-mediated metabolism by measuring DHD3 formation; type: ADME; conditions: recombinant enzyme
Cytochrome P450 2B6 [9] = biological target: T2, Cytochrome P450 2B6; assay: Drug metabolism assessed as human CYP2B6-mediated metabolism by measuring DHD3 formation; type: ADME; conditions: recombinant enzyme
Cytochrome P450 2C8 = Cytochrome P450 2C8 (Homo sapiens, UniProt P10632); assay: Drug metabolism assessed as human CYP2C8-mediated metabolism by measuring DHD3 formation; type: ADME; conditions: recombinant enzyme
Chain of Cytochrome P450 2C8 (P10632 whole entry): as the sequence (P10632 whole entry) above

Cytochrome P450 2C9 = Cytochrome P450 2C9 (Homo sapiens, UniProt P11712); assay: Drug metabolism assessed as human CYP2C9-mediated metabolism by measuring DHD3 formation; type: ADME; conditions: recombinant enzyme
Chain of Cytochrome P450 2C9 (P11712 whole entry): as the sequence (P11712 whole entry) above

Cytochrome P450 2C19 = Cytochrome P450 2C19 (Homo sapiens, UniProt P33261); assay: Drug metabolism assessed as human CYP2C19-mediated metabolism by measuring DHD3 formation; type: ADME; conditions: recombinant enzyme
Chain of Cytochrome P450 2C19 (P33261 whole entry): as the sequence (P33261 whole entry) above

Cytochrome P450 2D6 [10] = biological target: T3, Cytochrome P450 2D6; assay: Drug metabolism assessed as human CYP2D6-mediated metabolism by measuring DHD3 formation; type: ADME; conditions: recombinant enzyme
Cytochrome P450 3A4 = Cytochrome P450 3A4 (Homo sapiens, UniProt P08684); assay: Drug metabolism assessed as human CYP3A4-mediated metabolism by measuring DHD3 formation; type: ADME; conditions: recombinant enzyme
Chain of Cytochrome P450 3A4 (P08684 whole entry): as the sequence (P08684 whole entry) above

[11] = Intrinsic clearance in human liver microsomes in presence of CYP1A inhibitor alpha-naphthoflavone; type: ADME, Microsome; conditions: with alpha-naphthoflavone (CYP1A inhibitor), read-out: CLH
[12] = Intrinsic clearance in human liver microsomes in presence of CYP2B6 inhibitor Ticlopidine; type: ADME, Microsome; conditions: with Ticlopidine (CYP2B6 inhibitor), read-out: CLH
[13] = Intrinsic clearance in human liver microsomes in presence of CYP2D6 inhibitor Quinidine; type: ADME, Microsome; conditions: with Quinidine (CYP2D6 inhibitor), read-out: CLH
[14] = Intrinsic clearance in human liver microsomes; type: ADME, Microsome; conditions: read-out: CLH
[15] = Drug metabolism in rat plasma assessed as formation of glucuronide conjugate of dihydrodiol at 2000 mg/kg, po dosed for 28 days; type: ADME, organism-based; conditions: in vivo, 672 h
[16] = Drug metabolism in rat plasma assessed as formation of O-glucuronide conjugate of aromatized diol at 2000 mg/kg, po dosed for 28 days; type: ADME, organism-based; conditions: in vivo, 672 h
Cytochrome P450 1A2 [17] = biological target: T1, Cytochrome P450 1A2; assay: Inhibition of CYP1A2 in human liver microsomes; type: ADME
[18] = Effect on microsomal protein concentrations in minipig at 500 mg/kg/day, po for 39 weeks; type: ADME, organism-based, Sus scrofa domesticus; conditions: pig, in vivo, 6552 h
[19] = Effect on total cytochrome P450 content in minipig at 500 mg/kg/day, po for 39 weeks; type: ADME, organism-based, Sus scrofa domesticus; conditions: pig, in vivo, 6552 h
Rattus norvegicus [20] = assay: Effect on microsomal protein concentrations in rat at 2000 mg/kg/day, po for 28 days; type: ADME, organism-based; conditions: in vivo, 672 h
Summary of the method: (§1)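 Rats dosed 2000 mg/kg/day by oral gavage for 28 days; liver microsomes prepared, microsomal protein concentration and total P450 content measured.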

Rattus norvegicus [21] = assay: Effect on total cytochrome P450 content in rat at 2000 mg/kg/day, po for 28 days; type: ADME, organism-based; conditions: in vivo, 672 h; summary of the method: as §1
[22] = Induction of CYP1A1/2 enzymes in male minipig assessed as increase in EROD enzyme activity at 500 mg/kg/day, po for 39 weeks relative to control; type: ADME, organism-based, Sus scrofa domesticus; conditions: pig, in vivo, 6552 h
[23] = Induction of CYP2B enzymes in male minipig assessed as increase in PROD enzyme activity at 500 mg/kg/day, po for 39 weeks relative to control; type: ADME, organism-based, Sus scrofa domesticus; conditions: pig, in vivo, 6552 h
[24] = Induction of CYP3A enzymes in minipig assessed as increase in testosterone hydroxylase activity at 500 mg/kg/day, po for 39 weeks relative to control; type: ADME, organism-based, Sus scrofa domesticus; conditions: pig, in vivo, 6552 h
[25] = Induction of CYP2E1 enzymes in minipig assessed as increase in 11-hydroxylase activity at 500 mg/kg/day, po for 39 weeks relative to control; type: ADME, organism-based, Sus scrofa domesticus; conditions: pig, in vivo, 6552 h
[26] = Induction of CYP4A enzymes in minipig assessed as increase in 12-hydroxylase activity at 500 mg/kg/day, po for 39 weeks relative to control; type: ADME, organism-based, Sus scrofa domesticus; conditions: pig, in vivo, 6552 h
[27] = Kinetic aqueous solubility of the compound; type: physicochemical; conditions: buffer; read-out: Kinetic_solubility
[28] = Permeability at pH 7.4 by PAMPA; type: ADME; conditions: read-out: permeability
[29] = Protein binding in mouse plasma assessed as bound fraction; type: ADME, cell-free; conditions: read-out: PPB (converted)
Summary of the method: (§2)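 Binding measured in 100% plasma; reported as fraction bound.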

[30] = Protein binding in human plasma assessed as bound fraction; type: ADME, cell-free; conditions: read-out: PPB (converted); summary of the method: as §2
[31] = Half life in mouse liver S9 fraction; type: ADME, subcellular
Summary of the method: (§3)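 Metabolic stability of the dihydrodiols measured in vitro with mouse and human liver S9 fractions and with mouse and human hepatocytes; half-life from substrate depletion.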

[32] = Half life in human liver S9 fraction; type: ADME, subcellular; summary of the method: as §3
[33] = Intrinsic clearance in mouse liver S9 fraction; type: ADME, subcellular; conditions: read-out: CLH
[34] = Intrinsic clearance in human liver S9 fraction; type: ADME, subcellular; conditions: read-out: CLH
[35] = test system: UDP-glucuronosyltransferases (UGTs); assay: Drug metabolism assessed as human UGT-mediated metabolism by measuring half life for DHD3 formation; type: ADME, protein assay
Homo sapiens = species on record: Homo sapiens; assay: Substrate activity at MDR4 (unknown origin)

- Drug uptake [1]: 38 to 89%
- Retention_time [2]: 5.7 min
- Drug metabolism [3]: Metabolite_Detected
- Drug metabolism [4]: Metabolite_Detected
- half-life (CYP1A1): 2.16 min
- half-life (CYP1A2): 2.62 min
- half-life (CYP2B6): ≥ 180 min
- half-life (CYP2C8): ≥ 180 min
- half-life (CYP2C9): ≥ 180 min
- half-life (CYP2C19): ≥ 180 min
- half-life (CYP2D6): ≥ 180 min
- half-life (CYP3A4): ≥ 180 min
- Drug metabolism (Cytochrome P450 1A2 [5]): Metabolite_Detected
- Drug metabolism (Cytochrome P450 2B6 [6]): Metabolite_Detected
- Drug metabolism (Cytochrome P450 2D6 [7]): Metabolite_Detected
- Drug metabolism (Cytochrome P450 1A1): Metabolite_Notdetected
- Drug metabolism (Cytochrome P450 1A2 [8]): Metabolite_Notdetected
- Drug metabolism (Cytochrome P450 2B6 [9]): Metabolite_Notdetected
- Drug metabolism (Cytochrome P450 2C8): Metabolite_Notdetected
- Drug metabolism (Cytochrome P450 2C9): Metabolite_Notdetected
- Drug metabolism (Cytochrome P450 2C19): Metabolite_Notdetected
- Drug metabolism (Cytochrome P450 2D6 [10]): Metabolite_Notdetected
- Drug metabolism (Cytochrome P450 3A4): Metabolite_Notdetected
- microsomal CLint [11]: 5.06 µL/min/mg
- microsomal CLint [12]: 21.4 µL/min/mg
- microsomal CLint [13]: 35.1 µL/min/mg
- microsomal CLint [14]: 50.7 µL/min/mg
- Drug metabolism [15]: Metabolite_Detected
- Drug metabolism [16]: Metabolite_Detected
- IC50 (Cytochrome P450 1A2 [17]): 5.4 µM
- Activity [22]: Not Active
- Activity [23]: Not Active
- Activity [24]: Not Active
- Activity [25]: Not Active
- Activity [26]: Not Active
- solubility kinetic [27]: 1 to 2 µM (≈ 0.337 to 0.675 µg/mL)
- Papp [28]: 9.5 ×10⁻⁶ cm/s
- fraction unbound [29]: 0.005
- fraction unbound [30]: 0.01
- half-life [31]: 74 min
- half-life [32]: 101 min
- microsomal CLint [33]: 19 µL/min/mg
- microsomal CLint [34]: 14 µL/min/mg
- t1/2 [35]: > 240 min
- Activity (Homo sapiens): inactive
Structure (SMILES): CCS(=O)(=O)c1ccc2oc(-c3ccc4ccccc4c3)nc2c1 [EZUTROMID]
- Activity [18]: Non-Toxic
- Activity [19]: Non-Toxic
- Activity (Rattus norvegicus [20]): Non-Toxic
- Activity (Rattus norvegicus [21]): Non-Toxic
